Reference: ChEMBL document CHEMBL3739310, “Deguelins, Natural Product Modulators of NF1-Defective Astrocytoma Cell Growth Identified by High-Throughput Screening of Partially Purified Natural Product Extracts” (J Nat Prod, 2015)
The source made the active and inactive calls. The calls are words filed in the database; no cut-off is given here.

How the values were obtained:
[1] = molecular target: RAC-alpha serine/threonine-protein kinase (Mus musculus) (UniProt P31750); assay: Inhibition of AKT phosphorylation in Nf1 defective and Trp53 defective mouse K5001 cells; format: cell-based
Sequence of RAC-alpha serine/threonine-protein kinase (Mus musculus) (P31750 whole entry, the tested form may be a part): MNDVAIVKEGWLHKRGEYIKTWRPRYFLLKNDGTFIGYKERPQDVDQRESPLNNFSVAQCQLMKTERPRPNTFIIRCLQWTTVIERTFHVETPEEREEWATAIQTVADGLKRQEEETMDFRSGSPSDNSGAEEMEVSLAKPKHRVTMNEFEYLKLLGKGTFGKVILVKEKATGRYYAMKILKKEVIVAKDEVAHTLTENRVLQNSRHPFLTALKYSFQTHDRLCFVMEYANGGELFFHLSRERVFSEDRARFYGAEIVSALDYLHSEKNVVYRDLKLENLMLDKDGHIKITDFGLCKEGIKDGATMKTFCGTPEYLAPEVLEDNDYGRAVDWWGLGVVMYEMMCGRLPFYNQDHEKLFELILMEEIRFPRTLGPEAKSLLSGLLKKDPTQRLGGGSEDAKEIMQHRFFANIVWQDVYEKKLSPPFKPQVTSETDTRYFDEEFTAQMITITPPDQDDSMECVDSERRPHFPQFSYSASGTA

K5001 = assay: Induction of apoptosis in mouse Nf1 defective and Trp53 defective K5001 cells assessed as DNA fragmentation at 10 uM up to 48 hrs by ELISA; format: functional, cell-based
[2] = Growth inhibition of Nf1 defective and Trp53 defective mouse primary astrocytes after 2 days by XTT assay; conditions: Astrocyte
[3] = Growth inhibition of Nf1 defective and Trp53 defective mouse KR158 cells at 80 uM after 2 days by XTT assay; conditions: KR158, 2 days, read-out: GI
[4] = molecular target: RAC-alpha serine/threonine-protein kinase (Mus musculus) (UniProt P31750); assay: Inhibition of AKT phosphorylation in Nf1 defective and Trp53 defective mouse K1492 cells; format: cell-based
KR158 = assay: Induction of apoptosis in Nf1 defective and Trp53 defective mouse KR158 cells assessed as DNA fragmentation at 10 uM up to 48 hrs by ELISA; format: functional, cell-based
[5] = Growth inhibition of Nf1 defective and Trp53 defective mouse KR158 cells after 2 days by XTT assay; conditions: KR158, 2 days
[6] = Growth inhibition of Nf1 defective and Trp53 defective mouse K1492 cells after 2 days by XTT assay; conditions: K1492, 2 days
[7] = Growth inhibition of Nf1 defective and Trp53 defective mouse K5001 cells after 2 days by XTT assay; conditions: K5001, 2 days
[8] = Induction of ROS generation in Nf1 defective and Trp53 defective mouse K1492 cells at 10 uM after 6 hrs DCFDA fluorogenic dye-based fluorimetric analysis; format: functional
Method in brief: (§1)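 Cells plated at 1000/well in black-wall, clear-bottom, polylysine-coated 384-well plates and treated 6 h with 10 μM compound or DMSO control. Carboxymethyl H2DCFDA (10 mM stock in DMSO) added at 25 μM final for the last 1 h. After two PBS washes, cell-associated fluorescence read bottom-mode at Ex 495/Em 529 nm. Result expressed as T/C ratio versus untreated controls, means ± SD.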

[9] = Induction of ROS generation in Nf1 defective and Trp53 defective mouse KR158 cells at 10 uM after 6 hrs DCFDA fluorogenic dye-based fluorimetric analysis; format: functional; method in brief: as §1
[10] = Induction of ROS generation in Nf1 defective and Trp53 defective mouse K5001 cells at 10 uM after 6 hrs by DCFDA fluorogenic dye-based fluorimetric analysis; format: functional; method in brief: as §1

Row | Compound | inhibition [1] | Activity (K5001) | IC50 [2] | inhibition of growth at 80 µM [3] | inhibition [4] | Activity (KR158) | IC50 [5] | IC50 [6] | IC50 [7] | fold change (FC) [8] | fold change (FC) [9] | fold change (FC) [10]
1 | COc1cc2c(cc1OC)-c1c(oc3c4c(ccc3c1=O)OC(C)(C)C=C4)CO2 [DEHYDRODEGUELIN] | inactive | inactive | > 80 µM | 40% | inactive | inactive | > 80 µM | > 80 µM | 1.2 µM | – | – | –
2 | COc1cc2c(cc1OC)[C@@H]1C(=O)c3ccc4c(c3O[C@@H]1CO2)C=CC(C)(C)O4 [DEGUELIN] | inactive | inactive | > 80 µM | – | inactive | inactive | 12.6 µM | > 80 µM | 1.2 µM | 5.6 | 3.9 | 3.5
